p47phox inh: p47phox (human) inhibition; inhibition, % at 24.7 µM; P14598; AID 1274; p47phox/p22phox peptide binding, fluorescence polarization, 2 h; 220,000 compounds, 0.53% hits;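 active means inhibition above about 30%, limit read from the data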
KCC2 mod: modulators of human KCC2 chloride dependent transport; B-score of Tl+ flux slope (higher = more flux/activation; lower = inhibition) at 10 µM; KCC2 cells, thallium flux FluoZin-2 fluorescence; Q9H2X9; 190,000 compounds, 2.2% hits;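 active means thallium flux slope and its plate-corrected score both differing from the plate sample mean at a set confidence after two filtering rounds, in either direction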;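 further: slope of fluorescence scaled to starting intensity during 10 to 20 s after thallium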
Target sequence (Q9H2X9 whole entry, looked up): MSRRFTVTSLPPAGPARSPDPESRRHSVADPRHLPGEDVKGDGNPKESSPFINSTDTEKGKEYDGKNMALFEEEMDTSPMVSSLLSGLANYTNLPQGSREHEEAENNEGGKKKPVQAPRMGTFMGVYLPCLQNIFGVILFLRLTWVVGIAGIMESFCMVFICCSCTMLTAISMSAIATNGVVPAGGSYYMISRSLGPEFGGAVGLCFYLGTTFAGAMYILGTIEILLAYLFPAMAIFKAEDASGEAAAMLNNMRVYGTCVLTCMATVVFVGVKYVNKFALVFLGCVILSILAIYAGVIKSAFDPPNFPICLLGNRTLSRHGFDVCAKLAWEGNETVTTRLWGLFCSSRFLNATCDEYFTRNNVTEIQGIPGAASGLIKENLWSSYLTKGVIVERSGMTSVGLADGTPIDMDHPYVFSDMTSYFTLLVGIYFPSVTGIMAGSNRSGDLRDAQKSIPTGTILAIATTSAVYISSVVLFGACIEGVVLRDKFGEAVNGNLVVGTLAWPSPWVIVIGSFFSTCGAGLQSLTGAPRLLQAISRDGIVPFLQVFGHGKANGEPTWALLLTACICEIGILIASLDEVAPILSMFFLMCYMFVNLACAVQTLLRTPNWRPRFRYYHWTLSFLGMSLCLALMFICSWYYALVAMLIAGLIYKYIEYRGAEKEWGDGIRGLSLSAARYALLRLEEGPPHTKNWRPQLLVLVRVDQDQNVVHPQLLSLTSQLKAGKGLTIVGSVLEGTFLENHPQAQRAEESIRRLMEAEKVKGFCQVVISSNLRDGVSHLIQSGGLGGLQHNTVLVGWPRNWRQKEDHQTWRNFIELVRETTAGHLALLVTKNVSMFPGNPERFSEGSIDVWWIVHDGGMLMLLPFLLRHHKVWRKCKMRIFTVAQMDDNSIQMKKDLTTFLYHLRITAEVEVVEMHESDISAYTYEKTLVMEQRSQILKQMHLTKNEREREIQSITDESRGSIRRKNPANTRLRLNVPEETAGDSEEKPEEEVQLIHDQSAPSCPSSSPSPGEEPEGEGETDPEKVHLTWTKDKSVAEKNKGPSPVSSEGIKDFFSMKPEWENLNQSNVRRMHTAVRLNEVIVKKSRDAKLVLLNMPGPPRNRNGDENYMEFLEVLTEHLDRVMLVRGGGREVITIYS
ROMK mod: modulates human ROMK potassium channel activity. AID 1918. P48048. 130,000 compounds, 2% hits. Tet-inducible ROMK, thallium flux fluorescence; actives lie on both sides. B-score at 10 µM;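 active means signal ratio slope over the read window, or its plate-corrected B-score, at least 3 SD from the plate mean, either direction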;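 further: B-score of the F/F0 ratio slope over 7 to 12 s after thallium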
WT yeast gro inh: growth inhibition of WT yeast, mitochondrial fusion screen; mitochondrial fusion phenotypic screen, WT strain; inhibition, % at 10 µM; 190,000 compounds, 2.1% hits; AID 1362; in the data active means inhibition above about 58%; tested in S. cerevisiae
14-3-3 Bad PPI: disrupts binding of bovine 14-3-3 zeta to phospho-Bad peptide; P63103; TR-FRET 14-3-3zeta/Dy647-pBad peptide displacement, 1 h; inhibition, % at 21.7 µM; 220,000 compounds, 0.71% hits;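 active means inhibition above about 70%, limit read from the data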
RBBP9 inh: blocks human serine hydrolase RBBP9. O75884. recombinant RBBP9, FP-Rh probe fluorescence polarization. AID 1515. inhibition, % at 7.94 µM. 220,000 compounds, 0.2% hits;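 active means inhibition above the campaign mean of all tested compounds plus 3 SD, cut at about 14% in these data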
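System: RBBP9 protein / Buffer or medium: Tris/NaCl buffer pH 8.0 with 0.1% Pluronic / Probe or stimulus: Serine-hydrolase probe FP-Rh, 375 nM pre-mixing / Dosing: 7.94 µM single dose, 0.794% DMSO / Times: enzyme-compound preincubation 30 min, then probe labeling 45 min, 25 °C / Technique: fluorescence polarization (mP), excitation 525 nm, emission 598 nm / Replication: singlicate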
KCC2 secondary: KCC2 (human) modulation, secondary assay; shares compounds with KCC2 mod; HEK293-KCC2, thallium flux, FluoZin2 fluorescence; active compounds read high; normalised thallium flux (F/F0 slope) at 10 µM; 3,700 compounds, 15% hits;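 active means thallium flux slope above the same plate's solvent-only control mean plus 3 SD; inconclusive means the two replicate wells disagree; inactive means no significant difference from solvent-only control wells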
KCC2 bumet counter: bumetanide-insensitive thallium flux in KCC2 cells with ouabain, counter-screen; shares compounds with KCC2 mod; HEK293-KCC2 + bumetanide/ouabain, thallium flux FluoZin2; active compounds read high; normalized thallium flux at 10 µM; 3,700 compounds, 49% hits; AID 1714;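 active means thallium entry rate above the same plate's blocked-transporter control wells by more than 3 SD; inconclusive means the two repeat wells disagree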;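 further: raw slope of fluorescence over initial fluorescence between 10 and 20 s after thallium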
KCC2 sec2: KCC2 (human) modulation, second secondary assay | shares compounds with KCC2 mod | HEK293-KCC2, thallium flux FluoZin2 fluorescence; actives lie on both sides; F/F0 rise rate, 10–20 s post-thallium | normalized thallium flux at 10 µM | 3,700 compounds, 23% hits | AID 1715;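 active means thallium flux slope more than 3 SD above or below the plate's solvent-only control mean, mostly below; inconclusive means the two repeat wells disagreed; inactive means no significant shift from solvent-only controls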
HEK293 Tl flux: counter-screen for KCC2 modulators: effect in parental HEK293 cells | shares compounds with KCC2 mod | thallium flux FluoZin2, ouabain; baseline-ratio fluorescence slope, 10–20 s after thallium | AID 1716 | 3,700 compounds, 46% hits | thallium flux rate (normalised fluorescence) at 10 µM;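 active means thallium flux rate significantly above the same plate's solvent-only control wells, beyond their mean plus 3 SD; inconclusive means the two replicate wells gave conflicting results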
KCC2 ouabain: KCC2 (human) modulation, ouabain retest | HEK293-KCC2, thallium flux FluoZin2 fluorescence; bidirectional: low = inhibitor, high = activator | 3,700 compounds, 48% hits | shares compounds with KCC2 mod | AID 1717 | raw Tl+ flux slope (below DMSO = inhibition, above = activation) at 10 µM;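 active means thallium flux slope beyond 3 SD from same-plate DMSO control mean in most replicates, usually higher, sometimes lower; inconclusive means repeat tests gave conflicting results; inactive means no significant difference from controls in most replicates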;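 further: slope of initial-normalized fluorescence between seconds 10 and 20 after thallium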
HEK293 Tl flux2: parental HEK flux effect, counter-screen 2 | shares compounds with KCC2 mod | HEK293 parental, thallium flux FluoZin-2 fluorescence slope | thallium flux slope at 10 µM | 3,700 compounds, 33% hits | AID 1718;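 active means thallium flux slope above the same plate's solvent-control mean plus 3 SD in both duplicate wells; inconclusive means duplicate wells that disagreed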;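 further: run without ouabain in cells lacking the KCC2 cotransporter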
Large screens that a line does not name were inactive (follow-up assays come after a bar, where shown). Shown are actives, neighbours in structure and some others; about 5.8% of the full set was active somewhere.

CCN(CC)S(=O)(=O)c1ccc(NC(=O)C(C)N(c2ccc(OC)cc2)S(C)(=O)=O)cc1 (stereo unspecified)	none (no result: KCC2 mod)
CCOCCCNC(=O)c1ccc(-n2c(=S)[nH]c3ccccc3c2=O)cc1	KCC2 mod 10 | KCC2 secondary inconclusive | KCC2 bumet counter 0.015 | KCC2 sec2 inactive | HEK293 Tl flux 0.0093 | KCC2 ouabain inconclusive | HEK293 Tl flux2 0.01
Clc1cccc(CSc2nnc(-c3cccnc3)n2Cc2ccco2)c1	none (no result: KCC2 mod, ROMK mod)
NS(=O)(=O)c1ccc2c(c1)C1C=CCC1C(C1CC=CCC1)N2 (stereo unspecified)	KCC2 mod 4.7 | KCC2 secondary inactive | KCC2 bumet counter inactive | KCC2 sec2 inactive | HEK293 Tl flux inactive | KCC2 ouabain inactive | HEK293 Tl flux2 inactive
O=c1ccc(-c2n[nH]c(=S)n2-c2ccc(F)c(Cl)c2)n[nH]1	none
Cc1ccc(NC(=S)NNC(=O)c2ccccc2OC(F)F)cc1	KCC2 mod 8.4 (no result: ROMK mod) | KCC2 secondary inactive | KCC2 bumet counter 0.022 | KCC2 sec2 inactive | HEK293 Tl flux 0.018 | KCC2 ouabain 0.028 | HEK293 Tl flux2 0.013
CCn1c2ccc(C)cc2c2nnc(NN)nc21	KCC2 mod -6.9 | KCC2 secondary inactive | KCC2 bumet counter inconclusive | KCC2 sec2 inactive | HEK293 Tl flux inactive | KCC2 ouabain inactive | HEK293 Tl flux2 inactive
CN(C)C(=S)SCCn1c(N)nc(N(C)C)nc1=O	none (no result: ROMK mod, WT yeast gro inh)
O=C(NC(=O)c1ccncc1)NC(c1ccccc1)c1ccccc1	KCC2 mod -4.8 (no result: ROMK mod) | KCC2 secondary inactive | KCC2 bumet counter inactive | KCC2 sec2 inactive | HEK293 Tl flux inconclusive | KCC2 ouabain inactive | HEK293 Tl flux2 inactive
Cc1oc(-c2ccc(Cl)cc2)cc1C(=O)O	none (no result: WT yeast gro inh)
O=C(NCCc1ccccc1)c1noc2c1CCCCC2	none (no result: KCC2 mod) | KCC2 secondary inactive | KCC2 bumet counter inactive | KCC2 sec2 inconclusive | HEK293 Tl flux inactive | KCC2 ouabain 0.019 | HEK293 Tl flux2 inactive
CC(C)c1cc(=O)n2[nH]c(N)nc2n1	none
CN(C)CCNC(NC(=O)c1cccs1)C(Cl)(Cl)Cl (stereo unspecified)	none (no result: ROMK mod)
Clc1ccc2c(c1)C(N1CCNCC1)Cc1ccccc1S2 (stereo unspecified)	none (no result: ROMK mod)
O=C(COc1ccccc1-c1ccccc1)NN=C1CCCC1	KCC2 mod -3.44 (no result: p47phox inh) | KCC2 secondary inactive | KCC2 bumet counter inactive | KCC2 sec2 inactive | HEK293 Tl flux 0.00505 | KCC2 ouabain inactive | HEK293 Tl flux2 0.0077
COc1ccccc1C(=O)NC1CCCCCCC1	none
CCSc1nc2cc(C(=O)OC)ccc2c(=O)n1CC	none (no result: ROMK mod)
Cc1ccc(-n2c3c(c(=O)[nH]c2=O)C(NS(=O)(=O)c2ccc(Cl)cc2)(C(F)(F)F)C(=O)N3)cc1 (stereo unspecified)	none (no result: ROMK mod)
Cc1ccc(S(=O)(=O)N2CCN(C(=O)CCC(=O)NCc3ccc(F)cc3)CC2)cc1	none
COc1ccc(N=Cc2nc(-c3ccco3)oc2O)cc1	none
O=C(NCc1ccco1)C(=O)N1CCCC1	none
Cc1cc2c(sc3c(C)ccc(C)c32)c(C)n1	none (no result: ROMK mod, WT yeast gro inh)
Cn1cnc([N+](=O)[O-])c1NCc1ccccc1	KCC2 mod -4 (no result: ROMK mod, WT yeast gro inh) | KCC2 secondary inactive | KCC2 bumet counter inactive | KCC2 sec2 0.024 | HEK293 Tl flux inactive | KCC2 ouabain inconclusive | HEK293 Tl flux2 inactive
c1ccc(-c2nc(CSc3n[nH]c(-c4cccs4)n3)cs2)cc1	KCC2 mod -3.8 (no result: ROMK mod) | KCC2 secondary inactive | KCC2 bumet counter inactive | KCC2 sec2 0.024 | HEK293 Tl flux inactive | KCC2 ouabain inactive | HEK293 Tl flux2 inactive
Cc1ccc(C)c(/C=N/n2cc(-c3ccccc3)[nH]c2=S)c1	KCC2 mod 21, WT yeast gro inh 71 | KCC2 secondary 0.013 | KCC2 bumet counter 0.047 | KCC2 sec2 inactive | HEK293 Tl flux 0.055 | KCC2 ouabain 0.041 | HEK293 Tl flux2 0.014
CCNC(=S)N1CCN(CCN=CC2=C(O)CC(c3ccco3)CC2=O)CC1 (stereo unspecified)	none
Clc1ccc(Cc2ccc(Cl)nn2)c(Cl)c1	none (no result: ROMK mod)
COC(=O)c1cc(NS(=O)(=O)c2ccc(C)c3ccccc23)ccc1N1CCOCC1	none (no result: WT yeast gro inh)
O=C(CN(Cc1cccs1)C(=O)CCC(=O)Nc1ccccn1)NCc1ccccc1	none
Cc1ccc(NC(=S)N=Nc2c(O)n(C)c3ccc(S(=O)(=O)N4CCOCC4)cc23)cc1C	KCC2 mod 7.4 | KCC2 secondary inactive | KCC2 bumet counter 0.013 | KCC2 sec2 inactive | HEK293 Tl flux 0.032 | KCC2 ouabain inconclusive | HEK293 Tl flux2 0.018
CCn1cc(Br)c(C(=O)NC(=S)Nc2ccc(C(=O)OC)cc2)n1	KCC2 mod 6.17 | KCC2 secondary inactive | KCC2 bumet counter 0.0181 | KCC2 sec2 inactive | HEK293 Tl flux 0.0133 | KCC2 ouabain inactive | HEK293 Tl flux2 0.0123
C/C(=N/NC(=O)c1cccs1)c1ccco1	KCC2 mod 4.7 (no result: ROMK mod) | KCC2 secondary inactive | KCC2 bumet counter 0.015 | KCC2 sec2 inactive | HEK293 Tl flux inconclusive | KCC2 ouabain inconclusive | HEK293 Tl flux2 0.011
O=S(=O)(c1cccs1)N1CCN(c2ccc(O)cc2)CC1	none (no result: ROMK mod, WT yeast gro inh)
CC(=O)c1ccc(OCCOc2ccc(Cl)c3cccnc23)cc1	none
O=C(O)c1cccc(NC(=O)c2cccc(S(=O)(=O)N3CCc4ccccc4C3)c2)c1	none
O=c1[nH]c2ccccc2c(O)c1-c1cc2ccccc2oc1=O	none
COCCn1c(N)c(C(=O)NCC2CCCO2)c2nc3ccccc3nc21 (stereo unspecified)	none (no result: 14-3-3 Bad PPI)
O=c1[nH]c(=O)n(C2CCCO2)cc1F (stereo unspecified)	KCC2 mod 7.5 (no result: ROMK mod) | KCC2 secondary inactive | KCC2 bumet counter inactive | KCC2 sec2 inactive | HEK293 Tl flux inactive | KCC2 ouabain inactive | HEK293 Tl flux2 inactive
